Measured values published in ChEMBL document CHEMBL1158473, “Aromatic 2-(thio)ureidocarboxylic acids as a new family of modulators of multidrug resistance-associated protein 1: synthesis, biological evaluation, and structure-activity relationships” (J Med Chem, 2009).
Active and inactive are the calls of the source. The rule behind the calls is not given here.

Legend:
BCRP (ABCG2) = target: T1, BCRP (ABCG2) (Homo sapiens, UniProt Q9UNQ0); test: Inhibition of BCRP expressed in human MCF7 MX cells at 31.6 uM by Hoechst 33342 staining relative to 10 uM XR9577; format: cell-based; conditions: MCF7 MX cells expressing BCRP, probe Hoechst 33342
T1 sequence (Q9UNQ0 whole entry): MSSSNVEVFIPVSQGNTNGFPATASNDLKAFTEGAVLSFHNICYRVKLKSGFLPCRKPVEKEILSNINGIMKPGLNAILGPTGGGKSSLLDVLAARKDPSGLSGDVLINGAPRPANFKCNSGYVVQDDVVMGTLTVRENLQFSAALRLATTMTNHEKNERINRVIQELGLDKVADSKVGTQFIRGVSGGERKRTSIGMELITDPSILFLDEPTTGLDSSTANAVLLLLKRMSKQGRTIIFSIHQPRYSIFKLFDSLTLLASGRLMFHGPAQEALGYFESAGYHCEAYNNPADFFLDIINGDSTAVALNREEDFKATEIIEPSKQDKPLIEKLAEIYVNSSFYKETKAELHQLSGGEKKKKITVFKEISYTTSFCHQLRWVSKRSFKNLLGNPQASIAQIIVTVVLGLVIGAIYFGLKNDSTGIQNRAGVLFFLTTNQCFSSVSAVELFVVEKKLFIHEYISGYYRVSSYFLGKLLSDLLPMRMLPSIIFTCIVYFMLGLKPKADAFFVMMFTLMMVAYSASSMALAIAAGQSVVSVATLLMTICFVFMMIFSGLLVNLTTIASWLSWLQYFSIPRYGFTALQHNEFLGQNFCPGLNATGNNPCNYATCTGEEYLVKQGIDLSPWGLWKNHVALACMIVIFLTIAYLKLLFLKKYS
Summary of the method: (§1)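 MCF-7 MX cells, with parental MCF-7 alongside, in RPMI 1640 plus 10% FCS. Cells washed in Krebs-HEPES, about 20000 per well, preincubated with compound 30 min at 37 °C, 5% CO2. Hoechst 33342 added and fluorescence (ex 355/em 460 nm) read every 120 s up to 2400 s at 37 °C. Background-subtracted slopes were fitted; XR9577 10 μM served as positive control.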

[1] = target: T2, Multidrug resistance-associated protein 1 (Homo sapiens, UniProt P33527); test: Inhibition of MRP1 expressed in multidrug resistant human 2008 cells assessed as calcein AM accumulation by fluorescence assay in presence of p-gp and BCRP inhibitor XR9577; format: cell-based
Summary of the method: (§2)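 Transfected 2008 MRP1 cells run beside 2008 WT cells, 21000 cells per well in Krebs-HEPES buffer. Cobalt sulfate was added to quench extracellular calcein, plus XR9577 to block P-gp. After 30 min preincubation with compound, calcein AM (final 0.5 μM) was added and fluorescence followed 30 min. Slopes were normalized and fitted by a four-parameter logistic; indomethacin (0.316–178 μM) was included.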

2008 [2] = test: Cytotoxicity against human 2008 cells after 24 hrs by MTT assay; format: cell-based; conditions: Homo sapiens, 2008, 24 h
2008 [3] = test: Cytotoxicity against human 2008 cells after 72 hrs by MTT assay; conditions: Homo sapiens, 2008, 72 h
[4] = target: T2, Multidrug resistance-associated protein 1; test: Inhibition of MRP1-mediated calcein AM transport expressed in multidrug resistant human 2008 cells assessed as calcein AM accumulation at 100 uM by fluorescence assay in presence of p-gp and BCRP inhibitor XR9577; format: cell-based; conditions: human, 2008, 100 µM
[5] = target: T3, Broad substrate specificity ATP-binding cassette transporter ABCG2 (Homo sapiens, UniProt Q9UNQ0); test: Inhibition of BCRP expressed in MCF7 MX cells by Hoechst 33342 staining; format: cell-based; summary of the method: as §1
T3 sequence (Q9UNQ0 whole entry): T1 sequence (Q9UNQ0 whole entry)

2008 [6] = test: Potentiation of daunorubicin-induced cytotoxic activity against MRP1-expressing human 2008 cells at 31.6 uM after 72 hrs by MTT assay; format: functional, cell-based
Summary of the method: (§3)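 2008 MRP1 cells given a fixed 31.6 μM modulator together with vinblastine or daunorubicin at 0.1 nM–100 μM. Cytostatic alone was tested on 2008 MRP1 and WT cells as control; indomethacin 31.6 μM served as positive control. After 72 h, viability was read by MTT.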

2008 [7] = test: Potentiation of vinblastine-induced cytotoxic activity against MRP1-expressing human 2008 cells at 31.6 uM after 72 hrs by MTT assay; format: functional, cell-based; summary of the method: as §3
[8] = target: T2, Multidrug resistance-associated protein 1; test: Inhibition of MRP1; summary of the method: as §2
A2780 ADR [9] = test: Inhibition of P-gp expressed in human A2780/ADR cells assessed as calcein AM accumulation a 100 uM by fluorescence assay; format: cell-based
Summary of the method: (§4)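 P-gp-overexpressing A2780/ADR cells, with wild-type A2780 alongside. Calcein AM accumulation run as in the MRP1 assay (30 min preincubation, final 0.5 μM calcein AM, 30 min reading) but without cobalt or XR9577. XR9577 10 μM served as positive control.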

A2780 ADR [10] = test: Inhibition of P-gp expressed in human A2780/ADR cells assessed as calcein AM accumulation a 31.6 uM by fluorescence assay; format: cell-based; summary of the method: as §4

T2 sequence (P33527 whole entry): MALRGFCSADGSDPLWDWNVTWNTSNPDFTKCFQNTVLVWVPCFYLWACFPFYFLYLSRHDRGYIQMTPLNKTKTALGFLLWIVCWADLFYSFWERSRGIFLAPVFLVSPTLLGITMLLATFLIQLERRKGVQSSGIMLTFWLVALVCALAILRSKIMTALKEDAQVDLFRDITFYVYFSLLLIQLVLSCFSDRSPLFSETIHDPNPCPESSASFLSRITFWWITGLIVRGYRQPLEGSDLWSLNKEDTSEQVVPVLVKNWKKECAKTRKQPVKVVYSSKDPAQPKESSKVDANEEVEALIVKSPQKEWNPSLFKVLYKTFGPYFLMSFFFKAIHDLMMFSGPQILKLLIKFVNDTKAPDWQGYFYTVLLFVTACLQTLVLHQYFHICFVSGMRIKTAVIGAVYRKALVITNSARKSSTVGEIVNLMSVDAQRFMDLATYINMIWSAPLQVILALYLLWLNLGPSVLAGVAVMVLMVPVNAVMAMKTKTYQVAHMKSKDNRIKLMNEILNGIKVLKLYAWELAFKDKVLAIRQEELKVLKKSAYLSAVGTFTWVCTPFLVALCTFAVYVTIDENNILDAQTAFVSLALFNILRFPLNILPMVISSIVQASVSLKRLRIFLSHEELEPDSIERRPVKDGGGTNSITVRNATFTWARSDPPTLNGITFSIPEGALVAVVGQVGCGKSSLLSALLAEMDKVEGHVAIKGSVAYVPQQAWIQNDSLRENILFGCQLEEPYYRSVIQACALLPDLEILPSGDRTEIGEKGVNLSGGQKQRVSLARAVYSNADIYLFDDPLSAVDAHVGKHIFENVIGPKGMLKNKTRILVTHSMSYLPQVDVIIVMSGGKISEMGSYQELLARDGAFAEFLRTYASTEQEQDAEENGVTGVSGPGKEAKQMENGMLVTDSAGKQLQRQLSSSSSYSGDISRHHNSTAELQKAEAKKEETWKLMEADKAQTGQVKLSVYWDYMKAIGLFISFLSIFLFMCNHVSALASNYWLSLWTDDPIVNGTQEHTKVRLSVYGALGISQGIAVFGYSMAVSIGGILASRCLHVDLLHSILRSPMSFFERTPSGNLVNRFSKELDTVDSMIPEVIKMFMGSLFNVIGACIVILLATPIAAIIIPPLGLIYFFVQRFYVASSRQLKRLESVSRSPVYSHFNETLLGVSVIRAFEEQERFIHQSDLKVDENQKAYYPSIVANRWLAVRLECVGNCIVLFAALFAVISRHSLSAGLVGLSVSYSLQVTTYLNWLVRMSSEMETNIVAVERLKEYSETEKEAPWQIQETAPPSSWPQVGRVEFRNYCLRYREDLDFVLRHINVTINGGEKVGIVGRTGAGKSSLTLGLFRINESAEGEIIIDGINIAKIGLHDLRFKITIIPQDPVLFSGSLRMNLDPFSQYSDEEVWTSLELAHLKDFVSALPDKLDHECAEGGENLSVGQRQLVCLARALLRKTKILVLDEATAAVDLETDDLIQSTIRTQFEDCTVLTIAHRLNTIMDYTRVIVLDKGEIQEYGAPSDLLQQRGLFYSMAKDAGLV

| SMILES | IC50 [1] [µM] | IC50 2008 [3] [µM] | inhibition (INH) [4] | also measured |
| --- | --- | --- | --- | --- |
| CCN(CC)C(=S)Nc1ccsc1C(=O)O | 4.18 |  |  | inhibition at 31.6 µM (BCRP (ABCG2)): 25%; IC50 2008 [2]: > 100 µM |
| CN(Cc1ccccc1)C(=S)Nc1ccccc1C(=O)O | 29.1 |  |  |  |
| CCN(CC)C(=S)Nc1sc(C)c(C)c1C(=O)O | 20.4 |  |  |  |
| CCN(CC)C(=S)Nc1sc2c(c1C(=O)O)CCCCC2 | 5.97 | > 100 |  | inhibition at 31.6 µM (BCRP (ABCG2)): 25% |
| Cc1sc(NC(=S)N2CCOCC2)c(C(=O)O)c1C | 18.3 |  |  |  |
| O=C(O)c1c(NC(=S)N2CCOCC2)sc2c1CCCC2 |  |  | Not Active |  |
| O=C(O)c1cc(-c2ccccc2)sc1NC(=S)N1CCOCC1 | 27.5 |  |  |  |
| O=C(O)c1ccccc1NC(=S)N1CCCC1 | 18.3 |  |  |  |
| CCN(CC)C(=O)Nc1ccccc1C(=O)O | 26.4 |  |  |  |
| CCN(CC)C(=S)Nc1scc(C(C)C)c1C(=O)O | 14.5 |  |  |  |
| CN1CCN(C(=S)Nc2sc3c(c2C(=O)O)CCCC3)CC1 |  |  | Not Active |  |
| CCN(CC)C(=S)Nc1sc2c(c1C(=O)O)CCC2 | 2.56 | > 100 |  | inhibition at 31.6 µM (BCRP (ABCG2)): 25% |
| O=C(O)c1c(NC(=O)N2CCOCC2)sc2c1CCCC2 |  |  | Not Active |  |
| O=C(O)c1c(NC(=S)N2CCOCC2)sc2ccccc12 |  |  | Not Active |  |
| CN(C(=S)Nc1sccc1C(=O)O)C1CCCCC1 | 4.51 | > 100 |  | IC50 [5]: 10.2 µM; Activity 2008 [6]: inactive; Activity 2008 [7]: inactive |
| CN(C(=O)Nc1ccccc1C(=O)O)C1CCCCC1 |  | > 100 |  | inhibition at 31.6 µM (BCRP (ABCG2)): 25% |
| CN(CCc1ccccc1)C(=O)Nc1ccccc1C(=O)O |  |  | Not Active |  |
| CCN(CC)C(=O)Nc1cc2ccccc2cc1C(=O)O |  | > 100 |  |  |
| CC(C)NC(=O)Nc1sc2c(c1C(=O)O)CCCC2 |  |  | Not Active |  |
| CCN(CC)C(=S)Nc1sccc1C(=O)O | 4.46 | > 100 |  | inhibition at 31.6 µM (BCRP (ABCG2)): 25% |
| Cc1sc(NC(=S)N(C)C2CCCCC2)c(C(=O)O)c1C | 4.19 | > 100 |  | inhibition at 31.6 µM (BCRP (ABCG2)): 25% |
| CN(Cc1ccccc1)C(=O)Nc1ccccc1C(=O)O | 42.6 |  |  |  |
| O=C(O)c1c(-c2ccccc2)csc1NC(=S)N1CCOCC1 |  |  | Not Active |  |
| O=C(O)c1ccccc1NC(=O)N1CCCC1 | 43.1 |  |  |  |
| O=C(O)c1ccccc1NC(=S)N1CCOCC1 |  |  | Not Active |  |

| SMILES | IC50 [1] [µM] | IC50 2008 [3] [µM] | inhibition (INH) [4] | also measured |
| --- | --- | --- | --- | --- |
| Cc1cc(NC(=O)N2CCOCC2)c(C(=O)O)cc1C | 43.4 |  |  |  |
| Cc1ccc(NC(=O)N2CCOCC2)c(C(=O)O)c1 |  |  | Not Active |  |
| CCN(CC)C(=S)Nc1sc2c(c1C(=O)O)CCCC2 | 2.71 | > 100 |  | inhibition at 31.6 µM (BCRP (ABCG2)): 25% |
| Cc1ccc(NC(=O)N(C)CCc2ccccc2)c(C(=O)O)c1 |  |  | Not Active |  |
| Cc1ccc(NC(=O)N(C)c2ccccc2)c(C(=O)O)c1 |  |  | Not Active |  |
| COC(=O)CN(C)C(=O)Nc1ccccc1C(=O)O |  |  | Not Active |  |
| CCN(CC)C(=S)Nc1sc(C(N)=O)c(C)c1C(=O)O | > 100 |  |  |  |
| CN(C(=S)Nc1ccccc1C(=O)O)C1CCCCC1 |  | > 100 |  | inhibition at 31.6 µM (BCRP (ABCG2)): < 20% |
| Cc1ccc(NC(=O)N(C)Cc2ccccc2)c(C(=O)O)c1 |  |  | Not Active |  |
| CN(C(=O)Nc1ccccc1C(=O)O)c1ccccc1 |  |  | Not Active |  |
| Cc1ccc(NC(=O)N(C)C2CCCCC2)c(C(=O)O)c1 | 22.8 |  |  |  |
| COc1cc(C2Oc3cc(-c4oc5cc(O)cc(O)c5c(=O)c4O)ccc3OC2CO)ccc1O (stereo not given) [DEHYDROSILYLBIN] |  |  |  | IC50 [8]: 1.1 µM |
| CN(CCc1ccccc1)C(=S)Nc1ccccc1C(=O)O | 24 |  |  |  |
| CCN(CC)C(=O)Nc1sc2c(c1C(=O)O)CCC2 |  | > 100 |  | inhibition at 31.6 µM (BCRP (ABCG2)): 25% |
| CN(C(=S)Nc1sc2ccccc2c1C(=O)O)C1CCCCC1 | 1.23 | > 100 |  | inhibition at 31.6 µM (BCRP (ABCG2)): 25% |
| CCN(CC)C(=S)Nc1sc2ccccc2c1C(=O)O | 0.932 | > 100 |  | IC50 [5]: 6.16 µM; Activity 2008 [6]: inactive; Activity 2008 [7]: inactive |
| CCN(CC)C(=O)Nc1sc2c(c1C(=O)O)CCCC2 |  | > 100 |  | inhibition at 31.6 µM (BCRP (ABCG2)): 25% |
| CCN(CC)C(=S)Nc1ccccc1C(=O)O | 21.6 |  |  |  |
| CCN(CC)C(=S)Nc1sc(-c2ccccc2)cc1C(=O)O | 14.3 | > 100 |  | inhibition (A2780 ADR [9]): 40%; inhibition (A2780 ADR [10]): 20% |
| CN(C)C(=S)Nc1sc2c(c1C(=O)O)CCCC2 |  |  | Not Active |  |
| O=C(O)c1ccccc1NC(=S)N1CCNCC1 | 20.7 |  |  |  |
| CN(C(=S)Nc1ccccc1C(=O)O)c1ccccc1 | 198 |  |  |  |
| CCN(CC)C(=S)Nc1sc2c(c1C(=O)O)C(C)CCC2 (racemic) | 4.06 | > 100 |  | IC50 [5]: 9.1 µM |
| O=C(O)c1ccccc1NC(=O)N1CCOCC1 |  |  | Not Active |  |
